Screening data: PubChem BioAssay, several laboratories
TAAR1 antag: antagonists of human TAAR1; Q96RJ0; CHO RD-HGA16 TAAR1, Fluo-8 calcium fluorescence, antagonist; inhibition, % at 3 µM; 360,000 compounds, 1.5% hits; AID 624466;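 active means inhibition above a per-plate cutoff, the mean inhibition of test compounds on that plate plus 3 SD, cut at about 49% in these data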
Target sequence (Q96RJ0 whole entry, looked up): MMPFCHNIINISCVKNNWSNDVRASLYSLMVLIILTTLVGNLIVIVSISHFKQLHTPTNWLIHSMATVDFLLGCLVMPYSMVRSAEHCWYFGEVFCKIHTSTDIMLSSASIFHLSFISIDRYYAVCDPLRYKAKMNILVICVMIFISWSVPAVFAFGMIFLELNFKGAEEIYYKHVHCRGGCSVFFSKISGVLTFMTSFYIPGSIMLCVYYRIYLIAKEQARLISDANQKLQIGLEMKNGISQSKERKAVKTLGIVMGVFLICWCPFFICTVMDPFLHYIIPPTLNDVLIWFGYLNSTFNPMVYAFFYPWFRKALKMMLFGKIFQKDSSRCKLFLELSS
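Assay system: RD-HGA16 CHO cells with stable hTAAR1 and Gα16 / Reagent: EC80 β-phenethylamine stimulus / Doses: 3 µM, single point / Timing: dye loading 75 min at 37 °C, then 30 min room temperature / Measured by: Fluo-8 intracellular calcium dye fluorescence, real-time kinetic reads / Controls: vehicle wells and EC80 agonist wells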
TAAR1 agonist: human TAAR1 agonism; Q96RJ0; CHO RD-HGA16 TAAR1, Fluo-8 calcium fluorescence; vehicle wells 0%, saturating PEA agonist 100%; AID 624467; 360,000 compounds, 0.99% hits; activation, % at 3 µM;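 active means activation above the mean activation of all test compounds in the run plus 3 SD, cut at about 38% in these data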
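Test system: RD-HGA16 (CHO) cells co-expressing Gα16 and hTAAR1 | Doses: Single dose, 3 µM | Schedule: 17-24 h seeding, 75 min 37 °C dye, 30 min RT | Evaluation: % activation from peak over basal fluorescence ratio, DMSO-to-PEA scaled | Technique: Kinetic Fluo-8 calcium fluorescence | Benchmarks: Low control DMSO, high control PEA (EC100)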
VLA-4 inh: inhibition in a human VLA-4 binding assay. 330,000 compounds, 0.2% hits. inhibition, % (about 7 µM as worked out from the volumes in the protocol). AID 2557. VLA-4 expressing cells, ligand binding flow cytometry; in the data active means inhibition above about 50%
Rce1 inh: blocks yeast Ras-converting enzyme | Q03530 | yeast membranes, quenched prenylated peptide cleavage fluorescence | calls only | 290,000 compounds, 0.27% hits | AID 2563;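 active means fall in fluorescence gain of 50% or more versus controls, with final raw signal at or below 3038400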
Target sequence (Q03530 whole entry, looked up): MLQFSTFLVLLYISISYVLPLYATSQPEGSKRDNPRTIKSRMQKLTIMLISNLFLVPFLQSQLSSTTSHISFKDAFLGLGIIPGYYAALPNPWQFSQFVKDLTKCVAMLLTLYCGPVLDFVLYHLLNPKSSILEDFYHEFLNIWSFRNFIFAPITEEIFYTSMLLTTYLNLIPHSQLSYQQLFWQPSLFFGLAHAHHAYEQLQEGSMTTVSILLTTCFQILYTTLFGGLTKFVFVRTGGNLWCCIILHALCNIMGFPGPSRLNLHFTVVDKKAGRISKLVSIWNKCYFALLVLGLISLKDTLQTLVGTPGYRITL
Platelet DG rel: modulates dense granule release in human platelets; human platelet-rich plasma, SFLLRN dense granule ATP release, luminescence; inhibition, %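 (compounds screened at 7.5 µM in platelet-rich plasma)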; 300,000 compounds, 0.22% hits; AID 1663;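 active means mean replicate score, as percent of positive control, at or above 50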
Each line names hits and unclear results; the compound was inactive in the other large screens. An excerpt weighted towards active compounds, which were near 2.6% of everything screened.

COCCN1C(=O)/C(=C/c2ccc(N3CCCC3)cc2)SC1=S	TAAR1 antag 50.2, TAAR1 agonist 51.6
O=C(c1ccc2c3n(nc2c1)-c1ccccc1CO3)N1CCCCC1	none
Cn1c(=O)c2c(ncn2CC(=O)Nc2nc(-c3ccccc3Cl)cs2)n(C)c1=O	TAAR1 agonist 39
O=C(O)c1ccc(-c2ccc(O)c(F)c2)cc1	Rce1 inh active
COCC(=O)Nc1sc2c(c1C(=O)OC)CCCC2	none
CCn1c2c(n(C(C)=O)c1=O)C[C@@H](c1ccccc1)[C@@H](C)[C@@H](C(=O)N1CCCC1)C2	none (no result: VLA-4 inh, Rce1 inh, Platelet DG rel)
Cc1cc(N2CCOCC2)n2nc(C)c(-c3ccccc3Cl)c2n1	none
Oc1ccccc1N=Nc1nc(-c2ccccc2)c(-c2ccccc2)[nH]1	VLA-4 inh 90
COc1ccc(C(=O)CCC(=O)NCCc2ccccc2F)cc1	TAAR1 antag 71.3, TAAR1 agonist 38.7
O=C(O)c1ccc(O)c(O)c1	none (no result: Rce1 inh)
COc1ccccc1CNc1nc(NCCOc2ccccc2Cl)c2sccc2n1	none (no result: VLA-4 inh, Rce1 inh, Platelet DG rel)
COc1ccc(C(=O)Nc2ccc(N3CCCC3)cc2)cc1OC	Platelet DG rel 79
Cc1nn(C)c(C)c1S(=O)(=O)N(CC(=O)N1CCc2ccccc21)c1ccc(C(C)C)cc1	none
CN1/C(=C\C=Nc2ccc3ccccc3c2)C(C)(C)c2ccccc21	none (no result: TAAR1 antag, TAAR1 agonist, Rce1 inh, Platelet DG rel)
Cc1nc(N2CCCCC2C)c2c(C)c(C(=O)Nc3ccccc3C(F)(F)F)sc2n1 (centres undefined)	Rce1 inh active
Cc1ccc(N(C)S(=O)(=O)c2ccc3c(c2)CC(C)N3C(=O)C2CC2)cc1 (centres undefined)	TAAR1 antag 49
CN1CCCC(OC(=O)c2ccc(S(=O)(=O)N(C)C)cc2)C1 (centres undefined)	none
COc1cc(/C=C(\C#N)c2nc3ccccc3[nH]2)c([N+](=O)[O-])cc1OCc1ccccc1	TAAR1 antag 54
CS(=O)(=O)Nc1cccc(C2=NN(C(=O)c3ccc(F)cc3)C(c3cccs3)C2)c1 (centres undefined)	none
Cc1ccc(C(=O)N/C(=C\c2ccc([N+](=O)[O-])cc2)C(=O)NCCc2ccccc2)cc1	TAAR1 agonist 43
CN(c1ccc(F)cc1)S(=O)(=O)c1ccc(Cl)c(C(=O)OCC(=O)NC2CC2)c1	none (no result: Rce1 inh, Platelet DG rel)
CCN1/C(=C/C=C/c2sc3ccccc3[n+]2CC)Sc2ccccc21	none (no result: TAAR1 antag, TAAR1 agonist, VLA-4 inh)
COc1ccc(CNC(=O)CN(Cc2ccc(F)cc2)C(=O)c2csnn2)cc1	none
Cc1ccc(S(=O)(=O)Oc2ccc(C3C4=C(CCCC4=O)N(CCC(=O)O)C4=C3C(=O)CCC4)cc2Cl)cc1	Rce1 inh active
COC(=O)[C@]12CCCCC=C1N(Cc1ccc3c(c1)OCO3)C(=O)[C@H](CC(=O)NCC13CC4CC(CC(C4)C1)C3)C2	none (no result: VLA-4 inh, Rce1 inh, Platelet DG rel)
CCOC(=O)[C@]12CCCC=C1N(Cc1ccccc1)C(=O)[C@H](CC(=O)NCc1ccc(C)o1)C2	none (no result: VLA-4 inh, Rce1 inh, Platelet DG rel)
COc1ccc(-c2c(C)oc3c(CN4CCN(C)CC4)c(O)ccc3c2=O)cc1	Rce1 inh active
O=C(NCc1ccccc1)c1[nH]c(C(F)(F)F)nc1-c1ccccc1	none (no result: VLA-4 inh, Rce1 inh, Platelet DG rel)
Cc1ccc(-c2nnc(N3CCN(c4ccccn4)CC3)c3ccccc23)cc1	none (no result: Platelet DG rel)
O=C1[C@H](Cc2ccccc2)NCCCC[C@@H](c2ccc(Cl)cc2)N1Cc1ccc(Cl)cc1	TAAR1 agonist 41.1 (no result: VLA-4 inh, Rce1 inh, Platelet DG rel)
COc1cccc(NC(=O)c2cc(-c3cccnc3)nc3c(Cl)cccc23)c1	TAAR1 antag 56.7
O=C(NCc1ccc(F)cc1)c1cc(-c2ccco2)on1	TAAR1 agonist 38
CCOC(CCNC(=O)c1cc(-c2cccs2)nc2ccccc12)OCC	TAAR1 antag 49
O=C(c1cc(-c2ccccc2)nc2ccccc12)N1CCN(c2ccccc2O)CC1	TAAR1 antag 55
Nc1cc(=O)[nH]c(SCC(=O)NC2CCCCCCC2)n1	none (no result: Rce1 inh, Platelet DG rel)
CCc1cccc(C)c1NC(=O)COC(=O)CNS(=O)(=O)/C=C/c1ccccc1	none
Cc1ccc(O)c(N=Nc2ccccc2)n1	Platelet DG rel 77
c1ccc(-c2nnc(N3CCN(c4ccccn4)CC3)c3ccccc23)cc1	TAAR1 antag 50
O=C(C(c1ccccc1)c1ccccc1)N1CC[C@@]2(O)CCCC[C@H]2C1	none
COCCN(C(=O)c1ccc(COc2ccccc2)o1)c1c(N)n(CC(C)C)c(=O)[nH]c1=O	none (no result: Rce1 inh, Platelet DG rel)
CCCCNC(=O)C(=O)Nc1cc2c3c(c1)CCC(=O)N3CCC2	none
CCCC#C/C(CCC)=C1\c2ccccc2C(=O)N1c1ccccc1	none (no result: VLA-4 inh, Rce1 inh, Platelet DG rel)
COC(=O)[C@]12C[C@H](CC(=O)NCc3cccc4ccccc34)C(=O)N(Cc3ccccc3)C1=C[C@H](C(C)(C)C)O[C@@H]2C	none (no result: VLA-4 inh, Rce1 inh, Platelet DG rel)
COc1ccc([C@H]2CC(=O)C=C(c3cc4ccccc4s3)C2)cc1	none (no result: Rce1 inh, Platelet DG rel)
COc1ccccc1C1(O)CCN(CC(=O)Nc2nc(-c3ccccc3)cs2)CC1	TAAR1 antag 53
COc1ccc(NC(=O)c2cc(-c3ccccn3)nc3ccccc23)c(OC)c1	TAAR1 antag 54.4 (no result: Rce1 inh, Platelet DG rel)
CN(C)c1ccc(C(=O)N2CCN(C(=O)C3CCCO3)CC2)cc1 (centres undefined)	none (no result: Rce1 inh, Platelet DG rel)
CN(C)/C=N/c1nc2nccc(-c3ccc(F)cc3)n2n1	Rce1 inh active
N#CC(C#N)=C1C=C2C=C(N3CCCCCC3)CCC2CC1 (centres undefined)	TAAR1 antag 104, TAAR1 agonist 957 (no result: VLA-4 inh, Rce1 inh)
CCOC(=O)CCCCCCCCC(=O)Nc1ccc(-n2[nH]c(=O)cc2C)cc1	TAAR1 agonist 44 (no result: VLA-4 inh, Rce1 inh, Platelet DG rel)
CC(OC(=O)CCCC(=O)Nc1ccc(F)cc1)C(=O)c1ccccc1 (centres undefined)	none
CC1C(=O)N(Cc2cn(CCC3OCCO3)nn2)CCS(=O)(=O)N1Cc1ccc(-c2ccc(Cl)cc2)cc1 (centres undefined)	TAAR1 antag 51.9 (no result: VLA-4 inh, Rce1 inh, Platelet DG rel)
CCOC(=O)N1CCN(CCC(=O)c2ccc(Cl)cc2)CC1	TAAR1 agonist 37
Cc1ccc2nc(-c3ccccc3)cc(C(=O)NNC(=O)c3csc(N4CCOCC4)n3)c2c1	TAAR1 antag 57
CCc1ccc2oc(-c3cccc(NC(=O)c4cccnc4)c3)nc2c1	TAAR1 antag 49
COc1ccccc1N1CCN(C(=O)C(=O)c2cccc([N+](=O)[O-])c2)CC1	none (no result: VLA-4 inh, Rce1 inh, Platelet DG rel)
COc1ccc(-c2[nH]c(-c3ccc(Cl)cc3)nc2SCC(=O)Nc2nccs2)cc1	none
Cc1cc(C)cc(NC(=S)NCCSc2ccc(Cl)cc2)c1	TAAR1 antag 57
CC(C)c1ccc(NC(=O)Nc2nc(C(N)CCc3ccccc3)cs2)cc1 (centres undefined)	TAAR1 agonist 42 (no result: VLA-4 inh, Rce1 inh, Platelet DG rel)
Cc1ccc(C)c(CC(=O)N2CCCCC2c2cc(C(=O)Nc3cccc(C#N)c3)no2)c1 (centres undefined)	TAAR1 agonist 48 (no result: VLA-4 inh, Rce1 inh, Platelet DG rel)
CC(C)N1CCN(S(=O)(=O)c2ccc3ccccc3c2)CC1	Rce1 inh active
COc1ccc(S(=O)(=O)NCC2CCCO2)cc1NC(=O)c1ccccc1F (centres undefined)	Rce1 inh active
O=C(Cn1c(=O)oc2ccccc21)N1CCOCC1	none
